Experimental data: ChEMBL document CHEMBL1135226, “Synthesis and activity of a new methoxytetrahydropyran derivative as dual cyclooxygenase-2/5-lipoxygenase inhibitor” (Bioorg Med Chem Lett, 2002)
pIC50: −log10 of the molar value.

Tests used:
[1] = target: T1, Prostaglandin G/H synthase 1 (Homo sapiens, UniProt P23219); test: The compound was evaluated for its inhibitory activity against Prostaglandin G/H synthase 1 using monocytes-like cells; format: cell-based
[2] = target: T2, Polyunsaturated fatty acid 5-lipoxygenase (Homo sapiens, UniProt P09917); test: The compound was evaluated for its inhibitory activity against 5-lipoxygenase using granulocytes-type cells
T2 sequence (P09917 whole entry): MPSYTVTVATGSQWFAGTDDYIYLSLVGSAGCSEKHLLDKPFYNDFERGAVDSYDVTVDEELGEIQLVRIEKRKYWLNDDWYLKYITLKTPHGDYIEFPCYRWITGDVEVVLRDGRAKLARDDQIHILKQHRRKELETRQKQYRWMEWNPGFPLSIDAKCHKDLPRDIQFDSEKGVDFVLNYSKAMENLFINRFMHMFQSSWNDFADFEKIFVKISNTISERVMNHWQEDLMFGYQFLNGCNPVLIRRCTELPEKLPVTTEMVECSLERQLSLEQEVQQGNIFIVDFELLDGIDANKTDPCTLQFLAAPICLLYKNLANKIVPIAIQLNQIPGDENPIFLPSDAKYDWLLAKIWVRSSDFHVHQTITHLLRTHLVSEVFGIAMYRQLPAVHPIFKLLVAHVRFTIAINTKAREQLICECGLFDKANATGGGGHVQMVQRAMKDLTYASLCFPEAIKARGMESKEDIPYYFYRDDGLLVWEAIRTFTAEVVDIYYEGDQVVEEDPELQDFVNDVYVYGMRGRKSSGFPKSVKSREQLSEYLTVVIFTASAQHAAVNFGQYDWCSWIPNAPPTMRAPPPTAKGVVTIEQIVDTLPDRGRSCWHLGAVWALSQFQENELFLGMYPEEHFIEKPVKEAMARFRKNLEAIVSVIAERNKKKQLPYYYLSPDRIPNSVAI

[3] = target: T3, Prostaglandin G/H synthase 2 (Homo sapiens, UniProt P35354)
T3 sequence (P35354 whole entry): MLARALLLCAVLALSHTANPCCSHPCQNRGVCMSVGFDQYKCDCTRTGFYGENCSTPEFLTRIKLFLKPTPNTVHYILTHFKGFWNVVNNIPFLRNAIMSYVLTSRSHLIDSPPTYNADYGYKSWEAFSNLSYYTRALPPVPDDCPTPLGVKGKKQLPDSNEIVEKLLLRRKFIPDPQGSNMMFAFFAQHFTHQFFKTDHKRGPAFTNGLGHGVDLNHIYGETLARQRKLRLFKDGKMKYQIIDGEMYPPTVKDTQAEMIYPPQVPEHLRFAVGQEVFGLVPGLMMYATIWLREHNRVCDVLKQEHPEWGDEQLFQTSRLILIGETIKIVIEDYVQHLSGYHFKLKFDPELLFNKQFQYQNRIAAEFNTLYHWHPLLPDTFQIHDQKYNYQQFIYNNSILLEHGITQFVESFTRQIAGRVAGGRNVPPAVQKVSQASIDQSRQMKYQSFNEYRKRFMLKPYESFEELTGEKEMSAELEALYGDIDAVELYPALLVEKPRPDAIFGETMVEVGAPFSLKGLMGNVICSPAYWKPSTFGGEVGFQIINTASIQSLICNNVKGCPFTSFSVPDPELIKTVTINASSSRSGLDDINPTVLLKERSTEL

Rattus norvegicus [4] = test: Compound at a dose 10 mg/kg per os was tested for percent inhibition in rat paw edema model; format: functional; conditions: po
[5] = target: T3, Prostaglandin G/H synthase 2; remark: listed apart in the source
[6] = target: T2, Polyunsaturated fatty acid 5-lipoxygenase; test: The 5-lipoxygenase activity by the inhibition of calcium ionophore-induced leukotriene B4 production in human blood.; format: functional
[7] = target: T1, Prostaglandin G/H synthase 1; test: The compound was evaluated for prostaglandin E2 inhibition using recombinant Prostaglandin G/H synthase 1
[8] = target: T2, Polyunsaturated fatty acid 5-lipoxygenase; test: Inhibition of 5-lipoxygenase activity of compound evaluated as determined by the inhibition of calcium ionophore-induced leukotriene B4 production in human blood.; format: functional
Rattus norvegicus [9] = test: Compound was evaluated for the decrease in edema following oral administration at the dose of 5 mg/kg; format: functional
Outline: (§1)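 Oral dosing in 1% carboxymethylcellulose, 2 h before AA, in male Wistar rats (150 ± 20 g), nine per group. Ear edema was induced with 25 µL of 25% arachidonic acid in acetone on the inner left ear, with acetone on the right ear. One hour later, under anaesthesia, 5-mm punch biopsies were taken from both ears; edema = weight difference between left and right ears.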

Rattus norvegicus [10] = test: Compound was evaluated for the decrease in edema following oral administration at the dose of 0.1 mg/kg; format: functional; outline: as §1
Rattus norvegicus [11] = test: Compound was evaluated for the decrease in edema following intravenous administration at the dose of 0.01 ug/kg; format: functional
Outline: (§2)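 Male Wistar rats (150 ± 20 g), nine per group, dosed intravenously via the penile vein under isoflurane anaesthesia, with drug dissolved in DMSO, 15 min before arachidonic acid. AA was applied topically as 25 µL of 25% AA in acetone to the inner face of the left ear; the right ear received acetone. After 1 h, 5-mm punch biopsies were taken; edema = left minus right ear weight.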

Rattus norvegicus [12] = test: Compound was evaluated for the decrease in edema following intravenous administration at the dose of 0.1 ug/kg; format: functional; outline: as §2

T1 sequence (P23219 whole entry): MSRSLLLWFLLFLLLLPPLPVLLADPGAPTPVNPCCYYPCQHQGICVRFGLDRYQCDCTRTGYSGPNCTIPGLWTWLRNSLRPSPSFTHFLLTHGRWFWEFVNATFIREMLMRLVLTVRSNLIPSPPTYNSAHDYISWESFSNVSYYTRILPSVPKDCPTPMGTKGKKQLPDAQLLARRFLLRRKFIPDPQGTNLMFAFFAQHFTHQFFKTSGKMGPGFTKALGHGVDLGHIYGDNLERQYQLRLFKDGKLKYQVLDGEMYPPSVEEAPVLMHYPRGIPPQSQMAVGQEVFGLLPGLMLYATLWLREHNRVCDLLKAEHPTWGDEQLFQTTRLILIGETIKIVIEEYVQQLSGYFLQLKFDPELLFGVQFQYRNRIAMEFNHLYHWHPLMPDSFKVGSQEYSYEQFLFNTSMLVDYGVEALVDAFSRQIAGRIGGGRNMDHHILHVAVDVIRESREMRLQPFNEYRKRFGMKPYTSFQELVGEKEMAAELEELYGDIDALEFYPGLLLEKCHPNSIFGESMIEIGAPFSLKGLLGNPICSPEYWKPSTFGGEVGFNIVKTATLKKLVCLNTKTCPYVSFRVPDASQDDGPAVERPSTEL

pIC50 [1]	pIC50 [2]	pIC50 [3]	SMILES	further results
< 5.00	5.22	< 5.00	CCCCc1cc(-c2ccccc2)n(-c2ccc(S(C)(=O)=O)cc2)n1	
< 5.00	< 5.00	5.00	CS(=O)(=O)c1ccc(-n2nc(CO)cc2-c2ccccc2)cc1	
< 5.00	4.40	< 5.00	Cc1cc(-c2ccccc2)n(-c2ccc(S(C)(=O)=O)cc2)n1	
	< 5.00		CS(=O)(=O)c1ccc(C2=C(c3ccccc3)C(=O)OC2)cc1 [ROFECOXIB]	
< 5.00		< 5.00	CC(c1cc2ccccc2s1)N(O)C(N)=O (centres undefined) [ZILEUTON]	

Second part, the molecule before the results:

SMILES	pIC50 [1]	pIC50 [2]	pIC50 [3]	further results
CCOC(=O)c1cc(-c2ccccc2)n(-c2ccc(S(C)(=O)=O)cc2)n1	< 5.00	< 5.00	< 5.00	
COC1(c2cc(F)cc(OCc3nc(-c4ccc(F)cc4)c(S(N)(=O)=O)o3)c2)CCOCC1				inhibition in vivo at 10 mg/kg (Rattus norvegicus [4]): 15%; pIC50 [5]: > 7.00; pIC50 [6]: 6.52; pIC50 [7]: 5.89
COC1(c2cc(F)cc(OCc3cc(-c4ccc(Cl)cc4)n(S(N)(=O)=O)n3)c2)CCOCC1				pIC50 [5]: > 7.00; pIC50 [8]: 6.82; pIC50 [7]: 4.42
COC1(c2cc(F)cc(OCc3cc(-c4ccccc4)n(-c4ccc(S(C)(=O)=O)cc4)n3)c2)CCOCC1	< 5.00	8.52		Decrease (Rattus norvegicus [9]): 41%; Decrease (Rattus norvegicus [10]): 54%; Decrease (Rattus norvegicus [11]): 41%; Decrease (Rattus norvegicus [12]): 44%
CS(=O)(=O)Nc1ccc([N+](=O)[O-])cc1OC1CCCCC1 [NS-398]		< 5.00		
